Data: ChEMBL document CHEMBL1152551, “Synthesis and pharmacological evaluation of novel 1- and 8-substituted-3-furfuryl xanthines as adenosine receptor antagonists” (Bioorg Med Chem, 2009)

Assays:
[1] = biological target: Adenosine receptor A2a (Homo sapiens, UniProt P29274); experiment: Displacement of [3H]ZM241385 from human adenosine A2A receptor expressed in HeLa cells at 1 uM by microplate beta scintillation counting; assay type: cell-based
In short: (§1)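 Single concentration of 1 µM tested for displacement of specific radioligand binding, given as percentage displacement. Rat A1 in rat cortex membranes with [3H]DPCPX; human A2B in HEK-293 cells with [3H]DPCPX; human A2A in HeLa cells with [3H]ZM241385; human A3 in HeLa cells with [3H]NECA.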

[2] = biological target: T1, Adenosine receptor A3 (Homo sapiens) (UniProt P0DMS8); experiment: Displacement of [3H]NECA from human recombinant adenosine A3 receptor expressed in HeLa cells at 1 uM; assay type: cell-based; in short: as §1
T1 sequence (whole entry): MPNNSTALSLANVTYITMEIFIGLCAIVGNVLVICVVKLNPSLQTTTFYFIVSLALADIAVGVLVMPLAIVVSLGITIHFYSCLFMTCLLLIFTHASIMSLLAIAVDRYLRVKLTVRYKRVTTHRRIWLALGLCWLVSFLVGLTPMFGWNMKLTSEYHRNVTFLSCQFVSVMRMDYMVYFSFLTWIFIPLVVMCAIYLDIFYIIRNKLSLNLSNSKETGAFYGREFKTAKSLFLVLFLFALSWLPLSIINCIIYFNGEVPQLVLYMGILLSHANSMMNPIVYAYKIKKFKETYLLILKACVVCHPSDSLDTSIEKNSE

[3] = biological target: T2, Adenosine receptor A2b (Homo sapiens) (UniProt P29275); experiment: Displacement of [3H]DPCPX from human adenosine A2B receptor expressed in HEK293 cells at 1 uM; assay type: cell-based; in short: as §1
T2 sequence (whole entry): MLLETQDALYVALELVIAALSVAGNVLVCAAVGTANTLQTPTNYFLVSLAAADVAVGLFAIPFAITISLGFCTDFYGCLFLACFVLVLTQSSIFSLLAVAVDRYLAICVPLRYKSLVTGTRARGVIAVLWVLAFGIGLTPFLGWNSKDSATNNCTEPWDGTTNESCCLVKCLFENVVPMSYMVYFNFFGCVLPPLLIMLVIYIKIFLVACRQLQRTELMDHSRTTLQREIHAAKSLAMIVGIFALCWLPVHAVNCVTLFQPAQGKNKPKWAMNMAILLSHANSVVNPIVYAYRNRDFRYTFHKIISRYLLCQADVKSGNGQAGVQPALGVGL

[4] = biological target: T3, Adenosine receptor A1 (Rattus norvegicus) (UniProt P25099); experiment: Displacement of [3H]DPCPX form adenosine A1 receptor in rat cortex membrane at 1 uM; assay type: cell membranes; in short: as §1
T3 sequence (whole entry): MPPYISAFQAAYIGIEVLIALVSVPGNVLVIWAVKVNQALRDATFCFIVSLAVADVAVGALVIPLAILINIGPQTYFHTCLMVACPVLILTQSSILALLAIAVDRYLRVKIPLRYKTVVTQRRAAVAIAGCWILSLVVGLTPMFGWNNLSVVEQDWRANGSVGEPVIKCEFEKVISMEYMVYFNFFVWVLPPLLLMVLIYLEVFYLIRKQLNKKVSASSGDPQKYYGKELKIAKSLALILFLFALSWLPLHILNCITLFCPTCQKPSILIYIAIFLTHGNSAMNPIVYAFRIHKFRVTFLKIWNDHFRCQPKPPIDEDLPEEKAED

Adenosine receptor A2a, sequence (P29274 whole entry): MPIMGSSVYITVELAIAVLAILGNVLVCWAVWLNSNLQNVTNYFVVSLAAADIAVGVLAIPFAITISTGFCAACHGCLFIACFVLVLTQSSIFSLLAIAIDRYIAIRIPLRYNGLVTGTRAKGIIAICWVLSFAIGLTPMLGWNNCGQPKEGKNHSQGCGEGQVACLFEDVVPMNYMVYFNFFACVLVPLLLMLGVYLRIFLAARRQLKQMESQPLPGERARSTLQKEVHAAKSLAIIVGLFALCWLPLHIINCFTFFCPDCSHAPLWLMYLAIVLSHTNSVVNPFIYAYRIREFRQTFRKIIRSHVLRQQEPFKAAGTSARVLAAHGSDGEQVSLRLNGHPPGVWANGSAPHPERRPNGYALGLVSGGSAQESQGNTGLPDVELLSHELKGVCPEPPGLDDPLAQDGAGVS

In the case of `CCCCCn1c(=O)c2[nH]c(Cc3cccs3)nc2n(Cc2ccco2)c1=O`, the Activity [1] is reported as 10%, the Activity [2] is reported as 11% and the Activity [3] is reported as 17%. For the same compound, the Activity [4] was 21%.
